# A selection: hits, their analogues and other compounds. The true share with any hit is near 1.8%.
# Gli-Sufu antag – Gli-Sufu pathway antagonists, primary screen, luciferase luminescence, Sufu-KO-LIGHT cells, uHTS. Sufu-KO-LIGHT fibroblasts, Gli luciferase reporter luminescence. inhibition, % at 5 µM. 0.74% of 340,000 active. AID 588413, 2011;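 active means inhibition above about 55%, limit read from the data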;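 further: 0% = DMSO-treated cells and 100% = wells with medium but no cells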
# Lipid droplet – inhibitors of hepatocyte lipid droplet formation, primary screen, imaging, high-throughput imaging, BODIPY stain. inhibition, % at 6.5 µM. 0.4% of 240,000 active. AML12 mouse hepatocytes, oleate lipid droplets. AID 1656, 2009;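 active means lipid droplet intensity inhibited by at least 50%, with more than 500 cells counted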
#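 Assay system: AML12 mouse liver cells | Compound dosing: One dose, 6.5 µM compound | Read-out basis: Droplet intensity reduction, % inhibition | Measured by: Fluorescence imaging, 20x objective, two fields per well | Schedule: Overnight treatment with compound plus oleate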
# 697 NFkB inh – inhibitors of PMA/ionomycin-induced NF-kB reporter, 697 cells, primary screen, B-cell NF-kB inhibitor project, cell-based, luminescence, uHTS | 697 B-cell NF-kB luciferase reporter, 16 h | 0.33% of 330,000 active | inhibition, % at 4 µM | AID 435022, 2010; in the data active means inhibition above about 35%
# Jurkat NFkB inh – inhibitors of induced NF-kB luciferase reporter, primary screen, TCR NF-kB activation inhibitor project, cell-based, luminescence, uHTS. AID 435003, 2010. 0.53% of 330,000 active. inhibition, % at 4 µM. Jurkat, PMA/ionomycin-induced NF-kB luciferase reporter; in the data active means inhibition above about 50%
# hiPSC survival – enhancers of single-cell hiPSC survival, primary screen, ATPlite luminescence; 0.044% of 360,000 active; AID 602274, 2012; 100% = ROCK inhibitor wells, 0% = DMSO; survival enhancement, % at 20 µM; in the data active means survival enhancement above about 18%;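 further: cells exposed to compounds for 16 hours before the ATP read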
# H9c2 TAG inh – inhibitors of triacylglycerol accumulation, primary screen, cell-based, uHTS, fluorescence, H9c2; 0.66% of 230,000 active; AID 651582, 2012; inhibition, % at 12.5 µM; H9c2 cells, Nile Red lipid (TAG) fluorescence; cells loaded with 200 µM oleic acid;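 active means pattern-corrected inhibition of lipid staining of at least 50% with the nuclear-stain viability signal not falling by more than 50%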;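 further: 0% = DMSO wells and 100% = triacsin C control wells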
# Gli antag conf – Gli-SUFU pathway antagonists, confirmation, single concentration, luciferase luminescence, Sufu-KO-LIGHT cells; 40% of 2,500 active; Gli luciferase reporter; shares compounds with Gli-Sufu antag; inhibition, % at 5 µM;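 active means mean inhibition at 5 µM reaching about 45%, limit read from the data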;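 further: plate controls were DMSO-treated cells for no effect and wells lacking cells for full effect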
# Gli cytotox – cytotoxicity in Sufu-KO-LIGHT cells, confirmation, cytotoxicity control for Gli-SUFU antagonist project, cell-based, ATP luminescence, single concentration. 32% of 2,500 active. shares compounds with Gli-Sufu antag. cytotoxicity, % at 5 µM;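 active means mean cytotoxicity at 5 µM above about 25%, limit read from the data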;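 further: cells exposed to compound overnight for roughly 16 to 18 hours; plate controls were DMSO wells with cells for no effect and medium without cells for full effect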
# Wnt3a counter – Wnt3a reporter signal inhibition, confirmation, counter-screen for Gli-SUFU antagonist project, Wnt-LIGHT cells, luminescence, single concentration | shares compounds with Gli-Sufu antag | Wnt3a-driven luciferase reporter | inhibition, % at 6.25 µM | 20% of 2,500 active | AID 651995, 2013;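 active means mean inhibition above about 25%, limit read from the data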
# * hit, by the source's call; . = not tested or not shown.
SMILES,Gli-Sufu antag,Lipid droplet,697 NFkB inh,Jurkat NFkB inh,hiPSC survival,H9c2 TAG inh,Gli antag conf,Gli cytotox,Wnt3a counter
COc1ccc(CCNC(=O)CCC(=O)Nc2ccc3nc(N4CCN(C)CC4)cc(C)c3c2)cc1OC,50.7,5.1,-9.5,-3.9,-0.7,-6.8,26.4,19.7,-9.7
COc1ccc(OC)c(NC(=O)CCN2CCN(c3ccccc3F)CC2)c1,10.5,-9.8,-0.2,5.1,0.3,-208.3,.,.,.
O=C(CSc1cccc[n+]1[O-])CSc1cccc[n+]1[O-],56.2*,-12.8,-0.1,-15.1,3.0,13.6,15.4,9.7,0.5
C[C@H](O)[C@@H]1CN2CCc3c([nH]c4ccccc34)[C@@H]2C[C@@H]1N(C)C(=O)Nc1cc(Cl)cc(Cl)c1,.,.,.,.,-2.7,3.0,.,.,.
CCc1c(C)nc2cc(-c3ccc(OC)c(OC)c3)nn2c1NCC1CC1,73.8*,-102.7,-57.3,-44.1,-2.9,0.3,73.9*,26.6*,34.9*
COc1ccc(/C=C2\Sc3ccc(C(=O)N4CCN(Cc5ccccc5)CC4)cc3N(C)C2=O)cc1OC,99.2*,-10.6,-13.3,32.7,0.5,.,13.1,13.3,-6.6
COc1ccc(S(=O)(=O)NCc2cccnc2)cc1Br,59.0*,-22.3,-14.5,31.0,-0.3,.,42.5,23.6,10.9
COc1ccccc1C(=O)Nc1cc(C)c(OCC(=O)N2CCOCC2)c(C)c1,-16.8,4.7,2.5,-4.2,-0.3,-1.4,.,.,.
Cc1cc(C(=O)COC(=O)C23CC4CC(CC(O)(C4)C2)C3)c(C)n1C,-47.4,.,-27.7,-47.3,0.5,-10.1,.,.,.
O=C(CN1CCN(c2ccc(C(F)(F)F)cn2)CC1)NCc1ccc2c(c1)OCO2,0.7,-6.3,-6.2,18.3,-0.8,3.9,.,.,.
Cc1ccc(S(=O)(=O)N2CCCCC2C(=O)NCc2ccco2)cc1 (stereo not drawn),52.5,.,-13.0,-8.9,-1.4,-5.6,14.3,1.7,23.6
CCOc1ccccc1C(=O)Nc1nnc(Cc2ccc(OC)c(OC)c2)s1,.,3.0,5.9,12.3,0.3,.,.,.,.
Cc1cc(C)cc(NC(=S)NC(=O)Cc2ccccc2)c1,60.5*,.,-2.8,-1.8,0.0,-17.9,11.7,22.7,0.4
O=C(Nc1ccccc1)N1CCC(C(=O)N2CCCC(C(F)(F)F)C2)CC1 (stereo not drawn),92.2*,-0.5,10.5,-3.8,-0.6,0.1,22.6,14.1,-46.6
Cc1c(C(=O)N2c3ccccc3Sc3ccccc32)cccc1[N+](=O)[O-],96.1*,-6.9,-8.1,1.8,3.7,.,35.9,8.3,-20.2
Cc1cc(C)c(C(=O)N2CCCC(CNS(=O)(=O)N(C)C)C2)o1 (stereo not drawn),-9.5,1.3,-12.7,7.7,-0.3,.,.,.,.
Cc1cc(C)cc(NC(=O)C2CCC(CNC(=O)[C@@H]3Cc4ccccc4CN3)CC2)c1 (stereo partly drawn),56.9*,25.8,-0.2,11.2,-0.5,.,17.8,10.6,-59.4
COc1ccc(-c2csc(-c3ccccc3)n2)c(OC)c1,-106.3,9.2,-193.4,-132.9,-2.4,-6.9,.,.,.
Cc1ccccc1NC(=O)CN1C(=O)CSc2ccc(S(=O)(=O)N3CCCCC3)cc21,-11.0,-1.6,-3.4,0.0,0.0,.,.,.,.
Fc1ccc(-c2nnc(-c3ccc(Cl)cc3Cl)o2)cc1,.,24.5,-169.2,-136.6,-3.1,4.4,.,.,.
CC(C)c1nc(N2CCN(C(=O)c3ccco3)CC2)c(C#N)c2c1COC(C)(C)C2,17.2,7.8,17.1,-2.8,-0.1,.,.,.,.

# Bioassay records: PubChem, Sanford-Burnham Center for Chemical Genomics
